From ChEMBL document CHEMBL4052792, “3-Hydroxykynurenine, a Tryptophan Metabolite Generated during the Infection, Is Active Against Trypanosoma cruzi” (ACS Med Chem Lett, 2017)
Active and inactive are the calls of the source. No cut-off for these calls is given here.

Experiments:
Trypanosoma cruzi [1] = assay: (§1) Trypanocidal activity against Trypanosoma cruzi Tulahuen amastigotes infected in BALB/C mouse bone marrow derived macrophages assessed as parasite infected macrophages at 200 uM treated for 24 hrs followed by compound washout measured after 48 hrs by immunofluorescence assay (reference value: 26.84 +/- 7.81%); assay type: functional
Trypanosoma cruzi [2] = assay: Induction of mitochondrial membrane potential reduction in Trypanosoma cruzi Tulahuen trypomastigotes up to 4000 uM after 24 hrs by Rh123/propidium iodide staining-based flow cytometric analysis (reference value: 3.25 +/- 1.66%); assay type: functional; set-up: scale not given: the % may be the effect or the level left
Outline: (§2)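 Trypomastigotes were treated with 3-HK for 24 h at 37 °C, then incubated with PI plus Rh123. Rh123 fluorescence was read by flow cytometry in PI-negative (live) parasites. The depolarized fraction was taken as the low-fluorescence M2 population. Index of variation = (treated median − control median)/control median. Three experiments were run.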

Trypanosoma cruzi [3] = assay: as §1, with “400” for “200”; assay type: functional
Trypanosoma cruzi [4] = assay: Trypanocidal activity against Trypanosoma cruzi Tulahuen amastigotes infected in BALB/C mouse bone marrow derived macrophages assessed as decrease in intracellular parasite growth after 72 hrs by immunofluorescence assay; assay type: functional, cell-based
Outline: (§3)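 Macrophages were infected with trypomastigotes and treated with 3-HK for 24 h. Immunofluorescence counts were made at 72 h post-infection. Intracellular parasites per 200 cells were expressed relative to medium-treated cultures, and infected cells were counted among 200 macrophages. Data are means ± SD of four independent experiments.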

[5] = Induction of apoptosis in BALB/C mouse BMDM assessed as cells with hypodiploid DNA content at 0.2 uM after 24 hrs by FITC/propidium iodide staining based flow cytometric analysis (reference value: 29.9%); assay type: functional
Trypanosoma cruzi [6] = assay: as §1, with “20” for “200”; assay type: functional
Trypanosoma cruzi [7] = assay: Trypanocidal activity against Trypanosoma cruzi Tulahuen trypomastigotes infected in mouse whole blood assessed as increase in parasite death at 0.2 uM by trypan blue assay; assay type: functional; conditions: TDE = time-dependent effect
Trypanosoma cruzi [8] = assay: as §1, with “800” for “200”; assay type: functional
Trypanosoma cruzi [9] = assay: Trypanostatic activity against Trypanosoma cruzi Tulahuen amastigotes infected in BALB/C mouse bone marrow derived macrophages assessed as effect on flagellum structure at 20 uM after 24 hrs by transmission electron microscopic analysis; assay type: functional
Outline: (§4)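 Bone marrow-derived macrophages were infected for 24 h, then exposed to 20 μM for 24 h or left untreated. Intracellular amastigote ultrastructure was examined by transmission electron microscopy, covering mitochondrion, nucleus, kinetoplast, flagellum, flagellar pocket, subpellicular microtubules and cytoplasmic structures.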

Trypanosoma cruzi [10] = assay: Trypanocidal activity against Trypanosoma cruzi Tulahuen amastigotes infected in BALB/C mouse bone marrow derived macrophages assessed as reduction in endocytic index at 0.2 uM after 72 hrs by immunofluorescence assay relative to control; assay type: functional
Trypanosoma cruzi [11] = assay: as §1, with “1800” for “200”; assay type: functional
[12] = Induction of apoptosis in BALB/C mouse BMDM assessed as cells with hypodiploid DNA content at 2000 uM after 24 hrs by FITC/propidium iodide staining based flow cytometric analysis (reference value: 29.9%); assay type: functional
Candida albicans = assay: Antimicrobial activity against Candida albicans ATCC10231 after 10 to 20 hrs; assay type: functional
Trypanosoma cruzi [13] = assay: as §1, with “2000” for “200”; assay type: functional
Trypanosoma cruzi [14] = assay: Trypanocidal activity against Trypanosoma cruzi Tulahuen amastigote forms infected in BALB/C mouse bone marrow derived macrophages assessed as decrease in parasite growth at 200 uM after 72 hrs by immunofluorescence assay; assay type: functional; outline: as §3
Trypanosoma cruzi [15] = assay: Trypanocidal activity against Trypanosoma cruzi Tulahuen trypomastigotes assessed as reduction in parasites after 72 hrs by trypan blue assay; assay type: functional
Outline: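 Bloodstream trypomastigotes were incubated at 37 °C in culture medium alone or with increasing doses for 24, 48 and 72 h. Parasite death was scored as percentage by trypan blue exclusion. Results are means ± SD of three independent experiments.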

Trypanosoma cruzi [16] = assay: Trypanostatic activity against Trypanosoma cruzi Tulahuen amastigotes infected in BALB/C mouse bone marrow derived macrophages assessed as effect on flagellar pocket at 20 uM after 24 hrs by transmission electron microscopic analysis; assay type: functional; outline: as §4
Trypanosoma cruzi [17] = assay: Trypanocidal activity against Trypanosoma cruzi Tulahuen amastigotes infected in BALB/C mouse bone marrow derived macrophages assessed as endocytic index at 1500 uM treated for 24 hrs followed by compound washout measured after 48 hrs by immunofluorescence assay (reference value: 213.66 +/- 58.79); assay type: functional
[18] = Induction of apoptosis in BALB/C mouse BMDM assessed as cells with hypodiploid DNA content at 1200 uM after 24 hrs by FITC/propidium iodide staining based flow cytometric analysis (reference value: 29.9%); assay type: functional
Trypanosoma cruzi [19] = assay: Induction of mitochondrial membrane depolarization in Trypanosoma cruzi Tulahuen trypomastigotes at 0.2 uM after 24 hrs by Rh123/propidium iodide staining-based flow cytometric analysis (reference value: 3.25 +/- 1.66%); assay type: functional; outline: as §2
Trypanosoma cruzi [20] = assay: Ratio of IC50 for Trypanosoma cruzi Tulahuen trypomastigotes infected in BALB/C mouse bone marrow derived macrophages to IC50 for Trypanosoma cruzi Tulahuen amastigotes infected in BALB/C mouse bone marrow derived macrophages; assay type: functional
Trypanosoma cruzi [21] = assay: Trypanocidal activity against Trypanosoma cruzi Tulahuen amastigotes infected in BALB/C mouse bone marrow derived macrophages assessed as decrease in parasite infected macrophages at 200 uM after 72 hrs by immunofluorescence assay; assay type: functional; outline: as §3
Trypanosoma cruzi [22] = assay: Trypanocidal activity against Trypanosoma cruzi Tulahuen amastigotes infected in BALB/C mouse bone marrow derived macrophages assessed as endocytic index at 800 uM treated for 24 hrs followed by compound washout measured after 48 hrs by immunofluorescence assay (reference value: 213.66 +/- 58.79); assay type: functional
Jurkat = assay: Cytotoxicity against human Jurkat cells assessed as reduction in cell viability at 0.2 to 2000 uM after 24 hrs by trypan blue exclusion assay; assay type: cell-based
Outline: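 Mammalian cells (human PBMC, Swan 71, Jurkat; bone marrow-derived macrophages; J774) were exposed to 3-HK at 0.2 to 2000 μM for 24 h. Viability was then scored by trypan blue exclusion.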

Trypanosoma cruzi [23] = assay: Trypanocidal activity against Trypanosoma cruzi Tulahuen amastigotes infected in BALB/C mouse bone marrow derived macrophages assessed as endocytic index at 0.2 uM treated for 24 hrs followed by compound washout measured after 48 hrs by immunofluorescence assay (reference value: 213.66 +/- 58.79); assay type: functional
Trypanosoma cruzi [24] = assay: Trypanocidal activity against Trypanosoma cruzi Tulahuen amastigotes infected in BALB/C mouse bone marrow derived macrophages assessed as endocytic index at 2 uM treated for 24 hrs followed by compound washout measured after 48 hrs by immunofluorescence assay (reference value: 213.66 +/- 58.79); assay type: functional
[25] = Induction of apoptosis in BALB/C mouse BMDM assessed as cells with hypodiploid DNA content at 200 uM after 24 hrs by FITC/propidium iodide staining based flow cytometric analysis (reference value: 29.9%); assay type: functional
Trypanosoma cruzi [26] = assay: as §1, with “1500” for “200”; assay type: functional

SMILES: Nc1c(O)cccc1C(=O)C[C@H](N)C(=O)O
- Activity (Trypanosoma cruzi [1]): 7.76%
- Activity (Trypanosoma cruzi [2]): 8 - 12%
- Activity (Trypanosoma cruzi [3]): 14.66%
- Activity (Trypanosoma cruzi [4]): Dose-dependent effect
- Activity [5]: 27.5%
- Activity (Trypanosoma cruzi [6]): 8.63%
- Activity (Trypanosoma cruzi [7]): Tde
- Activity (Trypanosoma cruzi [8]): 15.1%
- Activity (Trypanosoma cruzi [9]): inactive
- inhibition at 0.2 µM (Trypanosoma cruzi [10]): 68%
- Activity (Trypanosoma cruzi [11]): 14.32%
- Activity [12]: 26.4%
- IC50 (Candida albicans): 30 to 137 µM
- Activity (Trypanosoma cruzi [13]): 16.31%
- Activity (Trypanosoma cruzi [14]): Active
- IC50 (Trypanosoma cruzi [15]): 20 to 200 µM
- Activity (Trypanosoma cruzi [16]): inactive
- Activity (Trypanosoma cruzi [17]): 124.36
- Activity [18]: 26.3%
- Activity (Trypanosoma cruzi [19]): 3.88%
- Ratio IC50 (Trypanosoma cruzi [20]): 6000
- Activity (Trypanosoma cruzi [21]): Active
- Activity (Trypanosoma cruzi [22]): 99.39
- Activity (Jurkat): Non-Toxic
- Activity (Trypanosoma cruzi [23]): 67.61
- Activity (Trypanosoma cruzi [24]): 60.59
- Activity [25]: 35.4%
- Activity (Trypanosoma cruzi [26]): 18.07%
